A short description of assay [1]: Binding affinity to hairpin double stranded DNA AT base pair in sodium cacodylate buffer at pH 6.8 assessed as triplex-forming ability measuring melting temperature after by UV melting experiment. A digest of the protocol:
(§1)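 TFO and hairpin dsDNA target, each strand at 1.89 μM final, in 10 mM sodium cacodylate (pH 6.8) with 100 mM KCl and 50 mM MgCl₂. Annealed in boiling water, then cooled slowly to 5 °C. Melting was followed at 260 nm from 5 to 90 °C at 0.5 °C/min. Tm was taken by the two-point average method, mean of three independent runs.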

Assay [2] in a line: Binding affinity to hairpin double stranded DNA GC base pair in sodium cacodylate buffer at pH 6.8 assessed as triplex-forming ability measuring melting temperature after by UV melting experiment. A digest of the protocol:
as §1

Assay [3] can be described thus: Binding affinity to hairpin double stranded DNA CG base pair in sodium cacodylate buffer at pH 6.8 assessed as triplex-forming ability measuring melting temperature after by UV melting experiment. A digest of the protocol: as §1
The nature of assay [4]: Binding affinity to hairpin double stranded DNA TA base pair in sodium cacodylate buffer at pH 6.8 assessed as triplex-forming ability measuring melting temperature after by UV melting experiment. The gist of the method: as §1

Consider `Cc1cn([C@H]2C[C@H](O[PH](OCCC#N)(OC[C@H]3O[C@@H](n4cc(C)c(=O)[nH]c4=O)C[C@@H]3O[PH](OCCC#N)(OC[C@H]3O[C@@H](n4cc(C)c(=O)[nH]c4=O)C[C@@H]3O[PH](OCCC#N)(OC[C@H]3O[C@@H](n4cc(C)c(=O)[nH]c4=O)C[C@@H]3O[PH](OCCC#N)(OC[C@H]3O[C@@H](n4cc(C)c(=O)[nH]c4=O)C[C@@H]3O[PH](OCCC#N)(OC(C)[C@H]3O[C@@H](n4ccc(N)nc4=O)C[C@@H]3O[PH](OCCC#N)(OC[C@H]3O[C@@H](n4cc(C)c(=O)[nH]c4=O)C[C@@H]3O[PH](OCCC#N)(OC[C@H]3O[C@@H](OCc4cn(-c5cccc(CO)c5)nn4)C[C@@H]3OP(=O)(O)OC[C@H]3O[C@@H](n4cc(C)c(=O)[nH]c4=O)C[C@@H]3O[PH](OCCC#N)(OC(C)[C@H]3O[C@@H](n4ccc(N)nc4=O)C[C@@H]3O[PH](OCCC#N)(OC[C@H]3O[C@@H](n4cc(C)c(=O)[nH]c4=O)C[C@@H]3O[PH](OCCC#N)(OC(C)[C@H]3O[C@@H](n4ccc(N)nc4=O)C[C@@H]3O[PH](OCCC#N)(OC[C@H]3O[C@@H](n4cc(C)c(=O)[nH]c4=O)C[C@@H]3O[PH](OCCC#N)(OC(C)[C@H]3O[C@@H](n4ccc(N)nc4=O)C[C@@H]3O[PH](OCCC#N)(OC[C@H]3O[C@@H](n4cc(C)c(=O)[nH]c4=O)C[C@@H]3O)N(C(C)C)C(C)C)N(C(C)C)C(C)C)N(C(C)C)C(C)C)N(C(C)C)C(C)C)N(C(C)C)C(C)C)N(C(C)C)C(C)C)N(C(C)C)C(C)C)N(C(C)C)C(C)C)N(C(C)C)C(C)C)N(C(C)C)C(C)C)N(C(C)C)C(C)C)N(C(C)C)C(C)C)N(C(C)C)C(C)C)[C@@H](CO)O2)c(=O)[nH]c1=O` (stereo not given in full), for which the Tm in assay [1] worked out at 23 °C; in assay [2], 23 °C; in assay [3], 25 °C; in assay [4] it was 22 °C.

Consider `Cc1cn([C@H]2C[C@H](O[PH](OCCC#N)(OC[C@H]3O[C@@H](n4cc(C)c(=O)[nH]c4=O)C[C@@H]3O[PH](OCCC#N)(OC[C@H]3O[C@@H](n4cc(C)c(=O)[nH]c4=O)C[C@@H]3O[PH](OCCC#N)(OC[C@H]3O[C@@H](n4cc(C)c(=O)[nH]c4=O)C[C@@H]3O[PH](OCCC#N)(OC[C@H]3O[C@@H](n4cc(C)c(=O)[nH]c4=O)C[C@@H]3O[PH](OCCC#N)(OC(C)[C@H]3O[C@@H](N4C=CC(N)=N[C@@H]4O)C[C@@H]3O[PH](OCCC#N)(OC[C@H]3O[C@@H](n4cc(C)c(=O)[nH]c4=O)C[C@@H]3O[PH](OCCC#N)(OC[C@H]3O[C@@H](OCc4cn(-c5cccc(C(N)=O)c5)nn4)C[C@@H]3OP(=O)(O)OC[C@H]3O[C@@H](n4cc(C)c(=O)[nH]c4=O)C[C@@H]3O[PH](OCCC#N)(OC(C)[C@H]3O[C@@H](n4ccc(N)nc4=O)C[C@@H]3O[PH](OCCC#N)(OC[C@H]3O[C@@H](n4cc(C)c(=O)[nH]c4=O)C[C@@H]3O[PH](OCCC#N)(OC(C)[C@H]3O[C@@H](n4ccc(N)nc4=O)C[C@@H]3O[PH](OCCC#N)(OC[C@H]3O[C@@H](n4cc(C)c(=O)[nH]c4=O)C[C@@H]3O[PH](OCCC#N)(OC(C)[C@H]3O[C@@H](n4ccc(N)nc4=O)C[C@@H]3O[PH](OCCC#N)(OC[C@H]3O[C@@H](n4cc(C)c(=O)[nH]c4=O)C[C@@H]3O)N(C(C)C)C(C)C)N(C(C)C)C(C)C)N(C(C)C)C(C)C)N(C(C)C)C(C)C)N(C(C)C)C(C)C)N(C(C)C)C(C)C)N(C(C)C)C(C)C)N(C(C)C)C(C)C)N(C(C)C)C(C)C)N(C(C)C)C(C)C)N(C(C)C)C(C)C)N(C(C)C)C(C)C)N(C(C)C)C(C)C)[C@@H](CO)O2)c(=O)[nH]c1=O` (stereo not given in full), for which the Tm in assay [1] was 19 °C; in assay [2], 20 °C; in assay [3], 23 °C; in assay [4] it was 19 °C.

Take `Cc1cn([C@H]2C[C@H](O[PH](OCCC#N)(OC[C@H]3O[C@@H](n4cc(C)c(=O)[nH]c4=O)C[C@@H]3O[PH](OCCC#N)(OC[C@H]3O[C@@H](n4cc(C)c(=O)[nH]c4=O)C[C@@H]3O[PH](OCCC#N)(OC[C@H]3O[C@@H](n4cc(C)c(=O)[nH]c4=O)C[C@@H]3O[PH](OCCC#N)(OC[C@H]3O[C@@H](n4cc(C)c(=O)[nH]c4=O)C[C@@H]3O[PH](OCCC#N)(OC(C)[C@H]3O[C@@H](n4ccc(N)nc4=O)C[C@@H]3O[PH](OCCC#N)(OC[C@H]3O[C@@H](n4cc(C)c(=O)[nH]c4=O)C[C@@H]3O[PH](OCCC#N)(OC[C@H]3O[C@@H](CCc4cn(-c5cccc(C(N)=O)c5)nn4)C[C@@H]3OP(=O)(O)OC[C@H]3O[C@@H](n4cc(C)c(=O)[nH]c4=O)C[C@@H]3O[PH](OCCC#N)(OC(C)[C@H]3O[C@@H](n4ccc(N)nc4=O)C[C@@H]3O[PH](OCCC#N)(OC[C@H]3O[C@@H](n4cc(C)c(=O)[nH]c4=O)C[C@@H]3O[PH](OCCC#N)(OC(C)[C@H]3O[C@@H](n4ccc(N)nc4=O)C[C@@H]3O[PH](OCCC#N)(OC[C@H]3O[C@@H](n4cc(C)c(=O)[nH]c4=O)C[C@@H]3O[PH](OCCC#N)(OC(C)[C@H]3O[C@@H](n4ccc(N)nc4=O)C[C@@H]3O[PH](OCCC#N)(OC[C@H]3O[C@@H](n4cc(C)c(=O)[nH]c4=O)C[C@@H]3O)N(C(C)C)C(C)C)N(C(C)C)C(C)C)N(C(C)C)C(C)C)N(C(C)C)C(C)C)N(C(C)C)C(C)C)N(C(C)C)C(C)C)N(C(C)C)C(C)C)N(C(C)C)C(C)C)N(C(C)C)C(C)C)N(C(C)C)C(C)C)N(C(C)C)C(C)C)N(C(C)C)C(C)C)N(C(C)C)C(C)C)[C@@H](CO)O2)c(=O)[nH]c1=O` (stereo not given in full): the Tm turned out to be 22 °C in assay [1], 22 °C in assay [2], 25 °C in assay [3] and 25 °C in assay [4].

Turning to `Cc1cn([C@H]2C[C@H](O[PH](OCCC#N)(OC[C@H]3O[C@@H](n4cc(C)c(=O)[nH]c4=O)C[C@@H]3O[PH](OCCC#N)(OC[C@H]3O[C@@H](n4cc(C)c(=O)[nH]c4=O)C[C@@H]3O[PH](OCCC#N)(OC[C@H]3O[C@@H](n4cc(C)c(=O)[nH]c4=O)C[C@@H]3O[PH](OCCC#N)(OC[C@H]3O[C@@H](n4cc(C)c(=O)[nH]c4=O)C[C@@H]3O[PH](OCCC#N)(OC(C)[C@H]3O[C@@H](n4ccc(N)nc4=O)C[C@@H]3O[PH](OCCC#N)(OC[C@H]3O[C@@H](n4cc(C)c(=O)[nH]c4=O)C[C@@H]3O[PH](OCCC#N)(OC[C@H]3O[C@@H](OCc4cn(-c5cccc(O)c5)nn4)C[C@@H]3OP(=O)(O)OC[C@H]3O[C@@H](n4cc(C)c(=O)[nH]c4=O)C[C@@H]3O[PH](OCCC#N)(OC(C)[C@H]3O[C@@H](n4ccc(N)nc4=O)C[C@@H]3O[PH](OCCC#N)(OC[C@H]3O[C@@H](n4cc(C)c(=O)[nH]c4=O)C[C@@H]3O[PH](OCCC#N)(OC(C)[C@H]3O[C@@H](n4ccc(N)nc4=O)C[C@@H]3O[PH](OCCC#N)(OC[C@H]3O[C@@H](n4cc(C)c(=O)[nH]c4=O)C[C@@H]3O[PH](OCCC#N)(OC(C)[C@H]3O[C@@H](n4ccc(N)nc4=O)C[C@@H]3O[PH](OCCC#N)(OC[C@H]3O[C@@H](n4cc(C)c(=O)[nH]c4=O)C[C@@H]3O)N(C(C)C)C(C)C)N(C(C)C)C(C)C)N(C(C)C)C(C)C)N(C(C)C)C(C)C)N(C(C)C)C(C)C)N(C(C)C)C(C)C)N(C(C)C)C(C)C)N(C(C)C)C(C)C)N(C(C)C)C(C)C)N(C(C)C)C(C)C)N(C(C)C)C(C)C)N(C(C)C)C(C)C)N(C(C)C)C(C)C)[C@@H](CO)O2)c(=O)[nH]c1=O` (stereo not given in full), the Tm is 20 °C in assay [1], 21 °C in assay [2], 24 °C in assay [3] and 21 °C in assay [4].

Consider `Cc1cn([C@H]2C[C@H](O[PH](OCCC#N)(OC[C@H]3O[C@@H](n4cc(C)c(=O)[nH]c4=O)C[C@@H]3O[PH](OCCC#N)(OC[C@H]3O[C@@H](n4cc(C)c(=O)[nH]c4=O)C[C@@H]3O[PH](OCCC#N)(OC[C@H]3O[C@@H](n4cc(C)c(=O)[nH]c4=O)C[C@@H]3O[PH](OCCC#N)(OC[C@H]3O[C@@H](n4cc(C)c(=O)[nH]c4=O)C[C@@H]3O[PH](OCCC#N)(OC(C)[C@H]3O[C@@H](n4ccc(N)nc4=O)C[C@@H]3O[PH](OCCC#N)(OC[C@H]3O[C@@H](n4cc(C)c(=O)[nH]c4=O)C[C@@H]3O[PH](OCCC#N)(OC[C@H]3O[C@@H](CCc4cn(-c5ccccc5)nn4)C[C@@H]3OP(=O)(O)OC[C@H]3O[C@@H](n4cc(C)c(=O)[nH]c4=O)C[C@@H]3O[PH](OCCC#N)(OC(C)[C@H]3O[C@@H](n4ccc(N)nc4=O)C[C@@H]3O[PH](OCCC#N)(OC[C@H]3O[C@@H](n4cc(C)c(=O)[nH]c4=O)C[C@@H]3O[PH](OCCC#N)(OC(C)[C@H]3O[C@@H](n4ccc(N)nc4=O)C[C@@H]3O[PH](OCCC#N)(OC[C@H]3O[C@@H](n4cc(C)c(=O)[nH]c4=O)C[C@@H]3O[PH](OCCC#N)(OC(C)[C@H]3O[C@@H](n4ccc(N)nc4=O)C[C@@H]3O[PH](OCCC#N)(OC[C@H]3O[C@@H](n4cc(C)c(=O)[nH]c4=O)C[C@@H]3O)N(C(C)C)C(C)C)N(C(C)C)C(C)C)N(C(C)C)C(C)C)N(C(C)C)C(C)C)N(C(C)C)C(C)C)N(C(C)C)C(C)C)N(C(C)C)C(C)C)N(C(C)C)C(C)C)N(C(C)C)C(C)C)N(C(C)C)C(C)C)N(C(C)C)C(C)C)N(C(C)C)C(C)C)N(C(C)C)C(C)C)[C@@H](CO)O2)c(=O)[nH]c1=O` (stereo not given in full), for which the Tm in assay [1] was found to be 21 °C; in assay [2], 20 °C; in assay [3] it was 24 °C; in assay [4], 22 °C.

For the origin of these results see ChEMBL document CHEMBL2413013, “Triplex-forming ability of oligonucleotides containing 1-aryl-1,2,3-triazole nucleobases linked via a two atom-length spacer” (Bioorg Med Chem, 2013).
